The values below come from ChEMBL document CHEMBL4354879, “Bioisosteric Discovery of NPA101.3, a Second-Generation RET/VEGFR2 Inhibitor Optimized for Single-Agent Polypharmacology” (J Med Chem, 2020).

Active and inactive are the calls of the source. The rule behind the calls is not given here.

Data set [1] can be described thus: Toxicity in BALB/c nu/nu mouse assessed as change in calcium level at 10 mg/kg, po administered daily for 7 days. It is filed as organism-based. The conditions noted are these: in vivo, 168 h.
For data set [2], the target named is NT-3 growth factor receptor (Homo sapiens) (UniProt Q16288). The experiment in a line: Binding affinity to wild-type human partial length TRKC (Q531 to G825 residues) expressed in mammalian expression system at 100 nM by Kinomescan method relative to control.
The species named for data set [3] is Homo sapiens. The experiment in a line: Inhibition of NCOA4/RET isoform 9 (unknown origin) expressed in mouse NIH/3T3 cells assessed as reduction in RET phosphorylation at Y1062 residue at 1 to 100 nM measured after 2 hrs by Western blot analysis. It is filed as cell-based. Put shortly: (§1)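 Serum-starved RAT1 (RET point mutants) or NIH3T3 (RET rearrangements) cells expressing short RET-9 isoform, treated 2 h; 50 μg total lysate immunoblotted with anti-phospho-Y1062 and anti-phospho-Y905 RET antibodies, normalized to total RET; ECL detection. Compound from 50 mM DMSO stock diluted in growth medium.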
For orientation: A western blot detects proteins with antibodies after separation by electrophoresis.

The nature of data set [4]: Toxicity in BALB/c nu/nu mouse assessed as change in total protein level at 10 mg/kg, po administered daily for 7 days. The following applies: in vivo, 168 h. It is filed as organism-based.
A short description of data set [5]: Toxicity in BALB/c nu/nu mouse assessed as change in phosphorus level at 10 mg/kg, po administered daily for 7 days. It is filed as organism-based. The conditions noted are these: in vivo, 168 h.
The target in data set [6] is High affinity nerve growth factor receptor (Homo sapiens, UniProt P04629). The experiment in a line: Binding affinity to wild-type human partial length TRKA (G475 to G790 residues) expressed in mammalian expression system at 100 nM by Kinomescan method relative to control.
Another data set concerns 8505C. The data set can be described thus: Cytotoxicity against RET deficient human 8505C cells supplemented with fresh medium containing compound for every 2 to 3 days measured during compound dosing. It is filed as functional, cell-based. A digest of the protocol:
(§2)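 Human RET-negative lines were seeded in six-well plates at 10000 cells/well, in 5% FCS (Nthy-ori-3-1) or 10% FCS (BCPAP, 8505-C, CALU-1, A549, PC-9). Drug or vehicle was added the day after plating, with medium changed every 2–3 days. Cells were counted every 2–3 days. IC50 was fitted from the last day of the growth curves.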

The species entered for data set [7] is Homo sapiens. The experiment in a line: Inhibition of NCOA4/RET isoform 9 (unknown origin) expressed in mouse NIH/3T3 cells assessed as reduction in RET phosphorylation at Y905 residue at 1 to 100 nM measured after 2 hrs by Western blot analysis. It is filed as cell-based. A digest of the protocol: as §1
The target in data set [8] is Centrosomal protein 43/RET (Homo sapiens) (UniProt P07949+O95684). The experiment in a line: Inhibition of FGFR1OP/RET isoform 9 (unknown origin) expressed in mouse NIH/3T3 cells assessed as reduction in RET phosphorylation at Y1062 residue at 1 to 100 nM measured after 2 hrs by Western blot analysis. It is filed as cell-based. A digest of the protocol:
as §1

The next data set relates to Calu-1. The data set can be described thus: Cytotoxicity against RET deficient human Calu1 cells supplemented with fresh medium containing compound for every 2 to 3 days measured during compound dosing. It is filed as functional, cell-based. Put shortly:
as §2

For data set [9], the system named is Mus musculus. The data set can be described thus: In vivo inhibition of RET isoform 9 C634R mutant transfected in mouse NIH/3T3 cells implanted BALB/c nu/nu mouse assessed as reduction in RET phosphorylation at Y905 residue in tumor at 1 mg/kg, po administered once daily via gavage for 3 days measured 3 hrs post-last dose by Western blot analysis. It is filed as functional, organism-based.

Data set [10] has as its system Mus musculus. The experiment in a line: Antitumor activity against BALB/c nu/nu mouse implanted with mouse NIH/3T3 cells harboring HRAS G12V mutant assessed as reduction in tumor formation at 1 to 10 mg/kg, po administered once daily via gavage for 3 days. It is filed as functional, organism-based. A digest of the protocol:
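Nude mice (female BALB/c nu/nu, 6 weeks old) received subcutaneous dorsal inoculation (both sides) of NIH3T3 cells transformed by RET/C634Y (200000) or HRAS/G12V (50000). Four days later, before tumors appeared, mice were randomized to 1.0, 3.0 or 10 mg/kg/day oral gavage (8 mice/group) or vehicle (8 mice). Vehicle was 80% H2O, 19.875% Tween 20, 0.125% xanthan gum. Tumors were measured by caliper every 2–3 days, with volume = A×B²/2.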

For data set [11], the system named is Mus musculus. The data set can be described thus: In vivo inhibition of RET isoform 9 C634Y mutant transfected in mouse NIH/3T3 cells implanted BALB/c nu/nu mouse assessed as reduction in SHC phosphorylation at 3 mg/kg, po administered once daily via gavage for 2 days measured 3 hrs post-last dose by Western blot analysis.
Data set [12] concerns the target MAP kinase-interacting serine/threonine-protein kinase 2 (Homo sapiens) (UniProt Q9HBH9). The data set can be described thus: Binding affinity to wild-type human partial length MKNK2 (G63 to S388 residues) expressed in mammalian expression system at 100 nM by Kinomescan method relative to control.
Data set [13] deals with Mus musculus. The data set can be described thus: In vivo inhibition of RET isoform 9 C634Y mutant transfected in mouse NIH/3T3 cells implanted BALB/c nu/nu mouse assessed as reduction in MAPK phosphorylation at 3 mg/kg, po administered once daily via gavage for 2 days measured 3 hrs post-last dose by Western blot analysis.
Data set [14] has as its system Mus musculus. The data set can be described thus: In vivo inhibition of RET isoform 9 C634R mutant transfected in mouse NIH/3T3 cells implanted BALB/c nu/nu mouse assessed as reduction in RET phosphorylation at Y1062 residue in tumor at 1 mg/kg, po administered once daily via gavage for 3 days measured 3 hrs post-last dose by Western blot analysis. It is filed as functional, organism-based.

The test system of a further data set is BaF3. The data set can be described thus: Cytotoxicity against mouse BAF3 cells assessed as reduction in cell proliferation supplemented with fresh medium containing compound for every 2 to 3 days and measured daily. It is filed as cell-based. Put shortly: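 Ba/F3 cells (parental with IL-3 10 ng/mL; RET/C634R, RET/M918T, NCOA4-RET stable transfectants, RET-51 isoform) were seeded at 200000/well in 10% FCS. Drug or vehicle was added the day after plating, with medium changed every 2–3 days, and cells were counted daily. […] This was a single experiment in triplicate.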

Data set [15] has as its system Mus musculus. The data set can be described thus: In vivo inhibition of RET isoform 9 C634Y mutant transfected in mouse NIH/3T3 cells implanted BALB/c nu/nu mouse assessed as reduction in SHC phosphorylation in tumor at 1 mg/kg, po administered once daily via gavage for 3 days measured 3 hrs post-last dose by Western blot analysis.
A further data set relates to BCPAP. The data set can be described thus: Effect on MAPK phosphorylation in RET deficient human BCPAP cells at 1 to 100 nM measured after 2 hrs by western blot analysis. It is filed as cell-based.
Data set [16] concerns Mus musculus. The experiment in a line: In vivo inhibition of RET isoform 9 C634Y mutant transfected in mouse NIH/3T3 cells implanted BALB/c nu/nu mouse assessed as reduction in RET phosphorylation at Y905 residue at 3 mg/kg, po administered once daily via gavage for 2 days measured 3 hrs post-last dose by Western blot analysis.

Chain of Centrosomal protein 43/RET (Homo sapiens) (O95684 whole entry, looked up, canonical isoform): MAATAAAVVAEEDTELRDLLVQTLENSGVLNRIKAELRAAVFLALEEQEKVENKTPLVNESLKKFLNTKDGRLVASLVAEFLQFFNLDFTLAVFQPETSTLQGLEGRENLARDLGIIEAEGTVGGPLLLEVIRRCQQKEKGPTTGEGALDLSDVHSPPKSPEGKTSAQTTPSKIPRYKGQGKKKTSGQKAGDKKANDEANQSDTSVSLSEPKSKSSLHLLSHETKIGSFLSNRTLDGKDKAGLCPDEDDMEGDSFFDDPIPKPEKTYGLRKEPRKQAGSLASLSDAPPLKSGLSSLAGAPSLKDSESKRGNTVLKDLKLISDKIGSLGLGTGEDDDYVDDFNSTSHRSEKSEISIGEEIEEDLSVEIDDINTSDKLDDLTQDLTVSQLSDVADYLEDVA
Chain of Centrosomal protein 43/RET (Homo sapiens) (P07949 whole entry, looked up, canonical isoform): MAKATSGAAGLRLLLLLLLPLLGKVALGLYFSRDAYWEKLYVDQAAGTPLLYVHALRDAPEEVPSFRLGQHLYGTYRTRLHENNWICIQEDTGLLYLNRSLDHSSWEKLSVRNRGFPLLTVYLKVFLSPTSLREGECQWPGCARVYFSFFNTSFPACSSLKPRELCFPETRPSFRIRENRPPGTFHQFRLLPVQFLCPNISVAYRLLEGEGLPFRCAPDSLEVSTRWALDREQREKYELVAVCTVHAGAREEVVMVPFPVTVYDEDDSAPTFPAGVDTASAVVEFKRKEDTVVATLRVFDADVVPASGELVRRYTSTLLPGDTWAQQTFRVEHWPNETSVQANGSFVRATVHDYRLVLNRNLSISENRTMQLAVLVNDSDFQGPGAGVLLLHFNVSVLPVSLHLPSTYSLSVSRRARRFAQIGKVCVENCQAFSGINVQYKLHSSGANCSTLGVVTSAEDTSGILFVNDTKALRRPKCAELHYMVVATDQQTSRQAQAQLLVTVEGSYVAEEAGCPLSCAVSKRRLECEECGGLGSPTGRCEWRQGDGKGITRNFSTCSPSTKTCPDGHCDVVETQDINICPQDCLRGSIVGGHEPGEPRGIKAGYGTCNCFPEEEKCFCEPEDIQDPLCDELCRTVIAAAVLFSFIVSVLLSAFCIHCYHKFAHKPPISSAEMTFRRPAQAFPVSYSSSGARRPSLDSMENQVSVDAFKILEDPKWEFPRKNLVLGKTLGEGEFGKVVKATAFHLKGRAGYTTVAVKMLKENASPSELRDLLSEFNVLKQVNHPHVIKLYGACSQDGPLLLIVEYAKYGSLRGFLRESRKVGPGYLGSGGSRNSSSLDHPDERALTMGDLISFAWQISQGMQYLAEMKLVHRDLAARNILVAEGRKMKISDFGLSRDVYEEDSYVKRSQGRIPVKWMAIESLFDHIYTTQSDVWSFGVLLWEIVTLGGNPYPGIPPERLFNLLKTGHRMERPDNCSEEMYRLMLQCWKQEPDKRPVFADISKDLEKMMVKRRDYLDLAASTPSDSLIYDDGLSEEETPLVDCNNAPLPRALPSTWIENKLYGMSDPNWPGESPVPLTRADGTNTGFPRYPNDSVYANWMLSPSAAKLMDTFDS
Chain of NT-3 growth factor receptor (Homo sapiens) (Q16288 32-839 limits assumed): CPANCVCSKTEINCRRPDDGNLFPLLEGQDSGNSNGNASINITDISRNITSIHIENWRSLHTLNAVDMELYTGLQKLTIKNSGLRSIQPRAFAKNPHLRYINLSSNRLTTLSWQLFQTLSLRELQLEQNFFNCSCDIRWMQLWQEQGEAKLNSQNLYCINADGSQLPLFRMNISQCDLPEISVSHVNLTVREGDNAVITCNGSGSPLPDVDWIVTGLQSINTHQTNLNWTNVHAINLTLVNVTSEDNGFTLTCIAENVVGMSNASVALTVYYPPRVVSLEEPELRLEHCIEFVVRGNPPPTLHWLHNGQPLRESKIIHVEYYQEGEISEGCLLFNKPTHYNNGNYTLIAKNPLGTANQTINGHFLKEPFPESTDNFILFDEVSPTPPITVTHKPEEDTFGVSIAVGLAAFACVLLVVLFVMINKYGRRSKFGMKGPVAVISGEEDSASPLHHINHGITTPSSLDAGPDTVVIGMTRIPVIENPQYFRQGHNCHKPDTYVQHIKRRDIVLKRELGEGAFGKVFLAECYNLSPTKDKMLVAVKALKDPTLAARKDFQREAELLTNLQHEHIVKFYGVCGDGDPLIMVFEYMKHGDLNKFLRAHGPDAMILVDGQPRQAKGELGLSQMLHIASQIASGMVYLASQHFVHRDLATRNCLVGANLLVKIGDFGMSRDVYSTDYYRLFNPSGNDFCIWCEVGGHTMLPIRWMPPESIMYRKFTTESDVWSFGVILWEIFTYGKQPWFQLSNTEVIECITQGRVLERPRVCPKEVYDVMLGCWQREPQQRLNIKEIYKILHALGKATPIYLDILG
Chain of MAP kinase-interacting serine/threonine-protein kinase 2 (Homo sapiens) (Q9HBH9 whole entry, looked up, the tested form may be a part, canonical isoform): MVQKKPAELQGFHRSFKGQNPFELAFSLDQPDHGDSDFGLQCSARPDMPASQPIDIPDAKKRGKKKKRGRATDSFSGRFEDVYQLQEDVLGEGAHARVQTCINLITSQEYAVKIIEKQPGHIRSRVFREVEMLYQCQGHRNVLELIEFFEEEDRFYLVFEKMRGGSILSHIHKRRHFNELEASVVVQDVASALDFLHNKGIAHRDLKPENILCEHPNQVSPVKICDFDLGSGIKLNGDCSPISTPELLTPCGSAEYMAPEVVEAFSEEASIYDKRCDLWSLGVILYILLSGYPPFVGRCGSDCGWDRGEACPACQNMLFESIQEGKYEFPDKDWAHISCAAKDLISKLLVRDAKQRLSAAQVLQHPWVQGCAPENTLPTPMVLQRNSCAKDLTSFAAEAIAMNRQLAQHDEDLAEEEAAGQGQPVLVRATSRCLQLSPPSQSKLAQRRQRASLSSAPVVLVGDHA
Chain of High affinity nerve growth factor receptor (P04629 33-796 limits assumed): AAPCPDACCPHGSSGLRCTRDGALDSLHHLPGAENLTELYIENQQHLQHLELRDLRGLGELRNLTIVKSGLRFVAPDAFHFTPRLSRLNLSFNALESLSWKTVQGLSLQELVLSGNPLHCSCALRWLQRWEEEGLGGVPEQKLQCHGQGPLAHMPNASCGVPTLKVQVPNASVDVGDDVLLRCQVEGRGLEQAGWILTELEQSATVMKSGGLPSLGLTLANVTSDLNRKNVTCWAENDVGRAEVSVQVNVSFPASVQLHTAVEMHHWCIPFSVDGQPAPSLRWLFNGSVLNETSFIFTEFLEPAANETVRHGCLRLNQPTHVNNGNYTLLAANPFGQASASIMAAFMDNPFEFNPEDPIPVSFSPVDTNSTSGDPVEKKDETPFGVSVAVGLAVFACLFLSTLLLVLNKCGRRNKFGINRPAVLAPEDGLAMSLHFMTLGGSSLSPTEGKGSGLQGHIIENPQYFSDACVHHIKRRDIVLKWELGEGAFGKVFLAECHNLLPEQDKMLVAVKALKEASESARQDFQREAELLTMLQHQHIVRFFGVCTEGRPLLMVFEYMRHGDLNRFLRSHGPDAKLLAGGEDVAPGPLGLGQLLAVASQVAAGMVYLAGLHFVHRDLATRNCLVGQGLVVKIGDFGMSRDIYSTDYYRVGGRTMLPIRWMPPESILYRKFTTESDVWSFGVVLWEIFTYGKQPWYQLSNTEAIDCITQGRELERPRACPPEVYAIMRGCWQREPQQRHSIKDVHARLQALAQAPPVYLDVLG

For orientation: IC50 means the concentration needed to halve the response being measured. Turning to `CC(C)(C)c1cc(NC(=O)Cc2ccc(-n3cnc4cc(-c5ccc(S(C)(=O)=O)cc5)ccc43)cc2)no1`, the Activity entry is “Non-Toxic” in data set [1]; more than 90% in data set [2]; “Non-Toxic” in data set [4]; “Non-Toxic” in data set [5]; more than 90% in data set [6]; more than 90% in [12]. The inhibition result (in the data set listed under Homo sapiens [3]; in the data set filed under Homo sapiens [7]; in data set [8]; in the data set with Mus musculus [9]; in the data set with Mus musculus [11]; in the data set with Mus musculus [13]) was “Active” throughout. The inhibition result in the data set with Mus musculus [14], with Mus musculus [15] and in the data set with Mus musculus [16] was “Active” in each case. The 50% inhibitory concentration (IC50) in the data set with 8505C, in the data set with Calu-1 and in the data set with BaF3 was more than 100 nM in each case. Moreover, the result in the data set with Mus musculus [10] and in the data set with BCPAP was inactive.
